Test [1] deals with HBZY-1. The test can be described thus: Cytoprotective activity against HG-induced cell death in rat HBZY-1 cells assessed as […] at 0.9 uM by Annexin V-FITC/propidium iodide staining-based flow cytometric analysis (reference value: 2.83). Format: functional.
The subject of test [2] is HBZY-1. In words: Cytoprotective activity against HG-induced cell death in rat HBZY-1 cells assessed as increase in apoptosis by measuring late apoptotic cells at 10 uM by Annexin V-FITC/propidium iodide staining-based flow cytometric analysis (reference value: 18.18%). Format: functional.
In test [3] the test system is HBZY-1. The test can be described thus: Downregulation of collagen 4 levels in rat HBZY-1 cells at 0.3 to 0.9 uM by Western blot analysis. It is filed as functional, cell-based. For orientation: In western blotting, separated proteins are transferred to a membrane and probed.
Test [4] deals with HBZY-1. In words: Downregulation of laminin levels in rat HBZY-1 cells at 0.3 to 0.9 uM by Western blot analysis. Format: functional, cell-based.
In test [5] the test system is HBZY-1. In words: Cytoprotective activity against HG-induced cell death in rat HBZY-1 cells assessed as […] by measuring early apoptotic cells at 10 uM by Annexin V-FITC/propidium iodide staining-based flow cytometric analysis (reference value: 8.13%). Format: functional. On the technique in general: Flow cytometry measures light scatter and fluorescence of single cells or particles in a stream.

Test [6] relates to Rattus norvegicus. In words: Antidiabetic activity in STZ-induced diabetic nephropathy Wistar rat model assessed as reduction in urinary microalbumin level at 40 to 160 mg/kg administered daily for 8 weeks measured up to 8 weeks by ELISA. It is filed as functional, organism-based. The method in brief: (§1)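 Male Wistar rats (300±50 g), adapted under specific pathogen-free conditions with free access to food and water. STZ diabetic nephropathy counted if blood glucose ≥13.88 mM with raised urinary microalbumin. Groups: saline, untreated DN, 40, 80 or 160 mg/kg, and reference inhibitor 100 mg/kg. Dosed daily for eight weeks. Urine and blood sampled at weeks 2, 4, 6 and 8. Mean ± SD, n = 8.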
(In an ELISA, binding on a coated surface is turned into a signal by an enzyme label.)

For test [7], the system named is HBZY-1. In words: Cytoprotective activity against HG-induced cell death in rat HBZY-1 cells assessed as increase in apoptosis by measuring late apoptotic cells at 0.6 uM by Annexin V-FITC/propidium iodide staining-based flow cytometric analysis (reference value: 18.81%). It is filed as functional.
For test [8], the system named is HBZY-1. In words: Cytoprotective activity against HG-induced cell death in rat HBZY-1 cells at 0.9 uM after 24 to 96 hrs by MTT assay. Format: functional, cell-based.
For test [9], the system named is Rattus norvegicus. The test can be described thus: Antidiabetic activity in STZ-induced diabetic nephropathy Wistar rat model assessed as reduction in blood glucose level at 40 to 160 mg/kg administered daily for 8 weeks measured up to 8 weeks by ELISA. Format: functional, organism-based. A digest of the protocol:
as §1

In test [10] the test system is Rattus norvegicus. In words: Protection against […] in Wistar rat model assessed as reduction in glomerular mesangial hyperplasia at 40 to 160 mg/kg administered daily for 8 weeks measured after 8 weeks by hematoxylin/eosin dye-based analysis. Format: functional, organism-based. The method in brief:
as §1

The test system of test [11] is HBZY-1. The test can be described thus: Cytoprotective activity against HG-induced cell death in rat HBZY-1 cells assessed as increase in apoptosis by measuring late apoptotic cells at 0.9 uM by Annexin V-FITC/propidium iodide staining-based flow cytometric analysis (reference value: 18.81%). Format: functional.
Test [12] relates to HBZY-1. In words: Cytoprotective activity against HG-induced cell death in rat HBZY-1 cells assessed as […] by measuring late apoptotic cells at 0.3 uM by Annexin V-FITC/propidium iodide staining-based flow cytometric analysis (reference value: 18.81%). It is filed as functional.
In test [13] the test system is Rattus norvegicus. In words: Antidiabetic activity in STZ-induced diabetic nephropathy Wistar rat model assessed as increase in catalase level at 40 to 160 mg/kg administered daily for 8 weeks measured up to 8 weeks by ELISA. Format: functional, organism-based. The method in brief: as §1
The test system of test [14] is Rattus norvegicus. In words: Antidiabetic activity in STZ-induced diabetic nephropathy Wistar rat model assessed as increase in total antioxidant capacity at 40 to 160 mg/kg administered daily for 8 weeks measured up to 8 weeks by ELISA. Format: functional, organism-based. A digest of the protocol: as §1
The test system of test [15] is Rattus norvegicus. In words: Antidiabetic activity in STZ-induced diabetic nephropathy Wistar rat model assessed as decrease in laminin level at 40 to 160 mg/kg administered daily for 8 weeks measured up to 8 weeks by ELISA.
Test [16] relates to Rattus norvegicus. The test can be described thus: Antidiabetic activity in STZ-induced diabetic nephropathy Wistar rat model assessed as decrease in collagen 4 level at 40 to 160 mg/kg administered daily for 8 weeks measured up to 8 weeks by ELISA.
Test [17] relates to HBZY-1. In words: Cytoprotective activity against HG-induced cell death in rat HBZY-1 cells assessed as […] at 0.3 uM by Annexin V-FITC/propidium iodide staining-based flow cytometric analysis (reference value: 2.83). It is filed as functional.
Test [18] concerns Rattus norvegicus. The test can be described thus: Antidiabetic activity in STZ-induced diabetic nephropathy Wistar rat model assessed as increase in total superoxide dismutase level at 40 to 160 mg/kg administered daily for 8 weeks measured up to 8 weeks by ELISA. It is filed as functional, organism-based. The method in brief:
as §1

For test [19], the target named is Aldo-keto reductase family 1 member B1 (Homo sapiens) (UniProt P15121). The test can be described thus: Uncompetitive inhibition of recombinant human AR at 60 to 140 nM in presence of various concentrations of DL-glyceraldehyde by Lineweaver-Burk plot analysis.
Test [20] has as its system Rattus norvegicus. The test can be described thus: Antidiabetic activity in STZ-induced diabetic nephropathy Wistar rat model assessed as increase in glutathione level at 40 to 160 mg/kg administered daily for 8 weeks measured up to 8 weeks by ELISA. It is filed as functional, organism-based. The method in brief: as §1
The test system of test [21] is HBZY-1. The test can be described thus: Cytoprotective activity against HG-induced cell death in rat HBZY-1 cells assessed as […] by measuring early apoptotic cells at 0.3 uM by Annexin V-FITC/propidium iodide staining-based flow cytometric analysis (reference value: 8.13%). Format: functional.
For test [22], the system named is HBZY-1. The test can be described thus: Cytoprotective activity against HG-induced cell death in rat HBZY-1 cells assessed as […] at 0.3 to 0.9 uM by Hoechst staining-based analysis. Format: functional. The method in brief:
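HBZY-1 rat mesangial cells grown in low-glucose DMEM (5.56 mM) with 10% FBS at 37°C and 5% CO2. Pretreated, then exposed to 33 mM glucose. 1×10^4 cells seeded per well, fixed in 70% ethanol for 20 min at room temperature, and stained with Hoechst for 5 min. Imaged by fluorescence microscopy at 400×.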

In test [23] the target is Aldo-keto reductase family 1 member B1 (Rattus norvegicus, UniProt P07943). In words: Inhibition of AR in Sprague-Dawley rat lens using DL-glyceraldehyde as substrate by spectrophotometric analysis. A digest of the protocol: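 Inhibition is expressed relative to uninhibited enzyme activity, set as 100%. For the kinetic study, DL-glyceraldehyde was used at 0.083, 0.125, 0.25 and 1.0 mM. […] Results were analysed by Lineweaver-Burk double-reciprocal plots of 1/V against 1/S.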

For test [24], the system named is HBZY-1. The test can be described thus: Cytoprotective activity against HG-induced cell death in rat HBZY-1 cells assessed as […] at 0.6 uM by Annexin V-FITC/propidium iodide staining-based flow cytometric analysis (reference value: 2.83). It is filed as functional.
Test [25] has as its system HBZY-1. In words: Cytoprotective activity against HG-induced cell death in rat HBZY-1 cells assessed as […] by measuring early apoptotic cells at 0.6 uM by Annexin V-FITC/propidium iodide staining-based flow cytometric analysis (reference value: 8.13%). Format: functional.
Test [26] deals with HBZY-1. The test can be described thus: Cytoprotective activity against HG-induced cell death in rat HBZY-1 cells at 0.3 to 0.9 uM after 24 to 96 hrs by MTT assay. Format: functional, cell-based.
The subject of test [27] is HBZY-1. In words: Cytoprotective activity against HG-induced cell death in rat HBZY-1 cells assessed as […] by measuring early apoptotic cells at 0.9 uM by Annexin V-FITC/propidium iodide staining-based flow cytometric analysis (reference value: 8.13%). It is filed as functional.

Calls of active or inactive are those of the source. The calls are words filed in the database; no cut-off is given here.

On to `CC(/C=C1\SC(=S)N(CC(=O)O)C1=O)=C\c1ccccc1`, for which the “fold change (FC)” value with HBZY-1 [1] amounted to 1.81. Moreover, the Activity with HBZY-1 [2] is 8.31%; in the test on HBZY-1 [5], 8.98%. Also, the result in the test on HBZY-1 [3] and in the test with HBZY-1 [4] was Active.

For `CC(=O)Oc1cc(-c2ccccc2)n(C(C)=O)c1`, the result with Rattus norvegicus [6], in the test on HBZY-1 [8], in the test on Rattus norvegicus [9], in the test on Rattus norvegicus [10], with Rattus norvegicus [13] and in the test with HBZY-1 [3] was Active. The result in the test on Rattus norvegicus [14], with Rattus norvegicus [15], with Rattus norvegicus [16], in the test with Rattus norvegicus [18], with Rattus norvegicus [20] and in the test on HBZY-1 [22] was Active. Further, the outcome with HBZY-1 [4] and with HBZY-1 [26] was Active. The Activity in the test with HBZY-1 [7] came to 10.31%; with HBZY-1 [11], 8.45%; in the test on HBZY-1 [12] it was 13.67%; in the test on HBZY-1 [21], 8.18%; with HBZY-1 [25], 5.66%; in the test on HBZY-1 [27], 9.97%. For the same compound, the “fold change (FC)” value in the test on HBZY-1 [1] is listed as 1.93; in the test with HBZY-1 [17] it was 2.29; with HBZY-1 [24], 2.07. Also, the inhibition entry in test [19] is “Active”. The compound further registered an IC50 in test [23] of 22.3 nM.

What is called IC50 is the concentration that gives 50% inhibition. A lower IC50 goes with higher potency.

The values are drawn from ChEMBL document CHEMBL4043170, “1-Acetyl-5-phenyl-1H-pyrrol-3-ylacetate: An aldose reductase inhibitor for the treatment of diabetic nephropathy” (Bioorg Med Chem Lett, 2017).
